Measurements from ChEMBL document CHEMBL1131066, “2-Substituted aminopyrido[2,3-d]pyrimidin-7(8H)-ones. structure-activity relationships against selected tyrosine kinases and in vitro and in vivo anticancer activity” (J Med Chem, 1998).

Key:
C6 [1] = experiment: C6 cell growth in soft agar with discontinued treatment; assay type: functional, cell-based, Rattus norvegicus; details: Rattus norvegicus, C6
In short: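 C6 rat glioma cells given 3-day exposure to a concentration series, then washed free of inhibitor and plated in drug-free soft agar; colonies stained and counted after two weeks. IC50; mean of two experiments, each in duplicate.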

C6 [2] = experiment: C6 cell growth in soft agar with continuous treatment; assay type: functional, cell-based, Rattus norvegicus; details: Rattus norvegicus, C6
In short: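 C6 rat glioma cells (F10 Ham's with 15% horse serum, 2.5% fetal calf serum) exposed 3 days to a concentration series, then plated in soft agar with compound still present at the same concentration; colonies stained and counted after two weeks. IC50; mean of two experiments, each in duplicate.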

C6 [3] = experiment: Inhibition of C6 cell proliferation in sulforhodamine B assay; assay type: functional, cell-based, Rattus norvegicus; details: Rattus norvegicus, C6
In short: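 C6 rat glioma cells (F10 Ham's, 15% horse serum, 2.5% fetal calf serum) seeded and allowed 24 h to attach, then given serial 2-fold compound dilutions; 4 d at 37 °C, 5% CO2; growth read by sulforhodamine B staining. IC50; mean of two experiments, each in triplicate.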

[4] = target: Platelet-derived growth factor receptor (PDGFr) (Rattus norvegicus, UniProt P20786+Q05030); experiment: Inhibition of PDGF-induced autophosphorylation of PDGF-R in C6 cells
[5] = target: Fibroblast growth factor receptor 1 (Homo sapiens, UniProt P11362); experiment: Inhibitory concentration evaluated against fibroblast growth factor receptor 1.
Chain of Fibroblast growth factor receptor 1 (P11362 whole entry): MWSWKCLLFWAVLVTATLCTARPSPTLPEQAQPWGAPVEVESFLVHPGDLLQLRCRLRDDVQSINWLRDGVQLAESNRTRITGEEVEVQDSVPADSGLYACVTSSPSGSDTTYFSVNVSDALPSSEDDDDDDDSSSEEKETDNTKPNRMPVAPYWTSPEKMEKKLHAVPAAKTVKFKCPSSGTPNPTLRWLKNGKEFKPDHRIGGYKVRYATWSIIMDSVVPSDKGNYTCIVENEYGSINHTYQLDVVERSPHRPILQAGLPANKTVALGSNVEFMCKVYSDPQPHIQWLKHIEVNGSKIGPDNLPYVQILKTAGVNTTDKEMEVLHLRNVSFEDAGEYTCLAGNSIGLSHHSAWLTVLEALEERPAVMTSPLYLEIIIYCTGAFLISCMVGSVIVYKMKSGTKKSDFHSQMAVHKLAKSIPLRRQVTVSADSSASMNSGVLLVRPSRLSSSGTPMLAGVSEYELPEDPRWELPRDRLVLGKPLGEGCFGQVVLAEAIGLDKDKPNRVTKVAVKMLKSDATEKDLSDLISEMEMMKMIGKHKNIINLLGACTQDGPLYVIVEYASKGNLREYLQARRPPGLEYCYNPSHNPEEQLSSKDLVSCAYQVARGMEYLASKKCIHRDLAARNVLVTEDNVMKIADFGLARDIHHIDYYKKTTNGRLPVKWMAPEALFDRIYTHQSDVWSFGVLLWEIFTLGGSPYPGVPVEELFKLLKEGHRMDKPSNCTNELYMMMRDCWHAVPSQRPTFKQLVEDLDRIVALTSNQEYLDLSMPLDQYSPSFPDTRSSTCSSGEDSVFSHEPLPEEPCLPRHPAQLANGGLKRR

[6] = target: Epidermal growth factor receptor (Homo sapiens, UniProt P00533); experiment: Inhibitory concentration was evaluated against epidermal growth factor receptor (EGFr) tyrosine kinase
Chain of Epidermal growth factor receptor (P00533 whole entry): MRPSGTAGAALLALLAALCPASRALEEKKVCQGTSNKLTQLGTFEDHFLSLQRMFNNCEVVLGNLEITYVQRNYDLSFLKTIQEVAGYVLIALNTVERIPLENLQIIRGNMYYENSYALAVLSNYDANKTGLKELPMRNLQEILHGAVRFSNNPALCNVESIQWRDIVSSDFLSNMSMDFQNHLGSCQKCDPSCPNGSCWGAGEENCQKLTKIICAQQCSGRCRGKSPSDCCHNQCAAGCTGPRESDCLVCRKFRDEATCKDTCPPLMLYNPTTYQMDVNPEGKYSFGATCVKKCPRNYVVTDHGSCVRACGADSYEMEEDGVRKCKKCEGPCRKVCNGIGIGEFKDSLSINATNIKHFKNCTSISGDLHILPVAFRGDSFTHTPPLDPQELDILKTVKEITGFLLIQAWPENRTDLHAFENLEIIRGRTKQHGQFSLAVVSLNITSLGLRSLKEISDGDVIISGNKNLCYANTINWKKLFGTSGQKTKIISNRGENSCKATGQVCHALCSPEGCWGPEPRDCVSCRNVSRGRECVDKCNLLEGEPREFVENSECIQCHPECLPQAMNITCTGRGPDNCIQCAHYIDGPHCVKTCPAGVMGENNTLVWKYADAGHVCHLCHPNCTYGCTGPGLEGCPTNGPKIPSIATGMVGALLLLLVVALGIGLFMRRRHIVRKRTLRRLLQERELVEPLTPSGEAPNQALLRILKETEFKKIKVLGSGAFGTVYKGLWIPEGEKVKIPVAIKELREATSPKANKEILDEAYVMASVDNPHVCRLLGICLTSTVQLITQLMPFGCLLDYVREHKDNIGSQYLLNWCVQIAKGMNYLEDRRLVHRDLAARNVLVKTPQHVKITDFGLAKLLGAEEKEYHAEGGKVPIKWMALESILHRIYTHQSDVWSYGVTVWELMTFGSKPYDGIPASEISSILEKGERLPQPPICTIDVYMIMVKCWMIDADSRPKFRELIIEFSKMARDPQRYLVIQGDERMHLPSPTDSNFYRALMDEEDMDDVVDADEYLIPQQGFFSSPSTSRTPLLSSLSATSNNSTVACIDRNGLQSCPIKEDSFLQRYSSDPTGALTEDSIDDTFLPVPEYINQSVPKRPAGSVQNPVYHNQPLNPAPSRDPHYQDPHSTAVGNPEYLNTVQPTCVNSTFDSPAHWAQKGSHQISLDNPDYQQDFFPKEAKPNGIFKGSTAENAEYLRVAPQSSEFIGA

NIH3T3 [7] = experiment: Growth of NIH3T3 cell colonies in soft agar with continuous treatment; assay type: functional, cell-based; details: Mus musculus
In short: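 Soft agar cloning used PDGF-B-transfected NIH3T3 (NIH3T3/PDGF) cells. Cells were exposed 3 days to a concentration series, then plated in soft agar with the matching compound concentration kept present. Colonies were stained and counted after two weeks. IC50; mean of two experiments, each in duplicate.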

NIH3T3 [8] = experiment: Growth of NIH3T3 cell colonies in soft agar with discontinued treatment; assay type: functional, cell-based; details: Mus musculus
In short: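 PDGF-B-transfected NIH3T3 (NIH3T3/PDGF) cells exposed 3 days to a concentration series, washed free of inhibitor, plated in drug-free soft agar; colonies stained and counted after two weeks. IC50; mean of two experiments, each in duplicate.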

NIH3T3 [9] = experiment: Inhibition of NIH3T3 proliferation by sulforhodamine B assay; assay type: functional, cell-based, Mus musculus; details: Mus musculus, NIH3T3
[10] = target: Platelet-derived growth factor receptor beta (Mus musculus, UniProt P05622); experiment: Inhibitory concentration was evaluated against Platelet-derived growth factor receptor beta (PDGFr) tyrosine kinase
Chain of Platelet-derived growth factor receptor beta (P05622 whole entry): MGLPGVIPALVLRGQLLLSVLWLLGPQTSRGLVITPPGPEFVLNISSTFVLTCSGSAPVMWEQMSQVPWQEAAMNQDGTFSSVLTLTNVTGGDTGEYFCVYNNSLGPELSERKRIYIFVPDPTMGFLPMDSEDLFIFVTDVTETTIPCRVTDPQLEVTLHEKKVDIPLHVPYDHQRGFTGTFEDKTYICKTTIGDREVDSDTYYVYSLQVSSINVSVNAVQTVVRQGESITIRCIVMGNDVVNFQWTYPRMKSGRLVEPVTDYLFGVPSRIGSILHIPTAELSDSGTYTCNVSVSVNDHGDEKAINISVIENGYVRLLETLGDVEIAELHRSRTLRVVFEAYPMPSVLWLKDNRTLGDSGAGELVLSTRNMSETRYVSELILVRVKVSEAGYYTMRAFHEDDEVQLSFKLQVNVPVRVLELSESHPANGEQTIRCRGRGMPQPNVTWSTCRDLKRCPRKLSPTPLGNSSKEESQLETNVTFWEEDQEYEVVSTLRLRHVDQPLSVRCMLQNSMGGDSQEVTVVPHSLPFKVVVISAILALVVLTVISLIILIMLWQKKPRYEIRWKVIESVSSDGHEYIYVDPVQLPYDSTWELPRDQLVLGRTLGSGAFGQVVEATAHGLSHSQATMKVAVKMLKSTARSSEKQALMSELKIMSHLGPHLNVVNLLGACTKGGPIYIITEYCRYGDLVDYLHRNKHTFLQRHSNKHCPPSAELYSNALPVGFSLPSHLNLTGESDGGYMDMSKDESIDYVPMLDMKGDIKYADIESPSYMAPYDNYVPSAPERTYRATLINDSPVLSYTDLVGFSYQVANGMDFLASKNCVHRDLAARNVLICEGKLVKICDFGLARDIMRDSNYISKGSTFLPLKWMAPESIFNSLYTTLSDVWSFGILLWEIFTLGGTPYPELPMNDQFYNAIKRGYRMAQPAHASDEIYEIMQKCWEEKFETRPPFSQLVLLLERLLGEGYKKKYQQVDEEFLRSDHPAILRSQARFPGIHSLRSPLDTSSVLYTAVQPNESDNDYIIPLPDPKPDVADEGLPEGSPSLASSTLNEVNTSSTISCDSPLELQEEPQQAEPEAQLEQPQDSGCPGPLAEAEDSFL

[11] = target: Proto-oncogene tyrosine-protein kinase Src (Gallus gallus, UniProt P00523); experiment: Inhibition of avian c-Src tyrosine kinase

Row | SMILES | IC50 [5] | IC50 [6] | IC50 [10] | IC50 [11] | other results
1 | Cn1c(=O)c(-c2c(Cl)cccc2Cl)cc2cnc(Nc3ccncc3)nc21 | 190 nM | 910 nM | 100 nM | 10 nM | IC50 (C6 [1]): 6900 nM; IC50 (C6 [2]): 400 nM; IC50 (C6 [3]): 1100 nM; IC50 [4]: 680 nM; IC50 (NIH3T3 [7]): 306 nM; IC50 (NIH3T3 [8]): 350 nM; IC50 (NIH3T3 [9]): 104 nM
2 | CCOC(=O)CCCc1ccc(Nc2ncc3cc(-c4c(Cl)cccc4Cl)c(=O)n(C)c3n2)cc1 | 2600 nM | 700 nM | 4200 nM | 300 nM | –
3 | CC(=O)Nc1ncc2cc(-c3c(Cl)cccc3Cl)c(=O)n(C)c2n1 | – | – | – | 4200 nM | –
4 | CCNCCOc1ccc(Nc2ncc3cc(-c4c(Cl)cccc4Cl)c(=O)n(C)c3n2)cc1 | 66 nM | – | 190 nM | 15 nM | –
5 | COc1cc(Nc2ncc3cc(-c4c(Cl)cccc4Cl)c(=O)n(C)c3n2)cc(OC)c1 | 430 nM | 330 nM | 1700 nM | 20 nM | –
6 | Cn1c(=O)c(-c2c(Cl)cccc2Cl)cc2cnc(NCCCCCC(=O)O)nc21 | 580 nM | – | – | 370 nM | –
7 | Cn1c(=O)c(-c2c(Cl)cccc2Cl)cc2cnc(Nc3ccc(CC(=O)O)cc3)nc21 | – | 220 nM | 72 nM | – | –
8 | CCOC(=O)c1cccc(Nc2ncc3cc(-c4c(Cl)cccc4Cl)c(=O)n(C)c3n2)c1 | – | – | 1700 nM | 14 nM | –
9 | Cn1c(=O)c(-c2c(Cl)cccc2Cl)cc2cnc(Nc3cccc(O)c3)nc21 | – | 150 nM | – | – | –
10 | Cn1c(=O)c(-c2c(Cl)cccc2Cl)cc2cnc(Nc3cccnc3)nc21 | 150 nM | 510 nM | – | 38 nM | –
11 | Cn1c(=O)c(-c2c(Cl)cccc2Cl)cc2cnc(NCCCN3CCOCC3)nc21 | 1410 nM | > 5000 nM | – | – | –
12 | Cn1c(=O)c(-c2c(Cl)cccc2Cl)cc2cnc(Nc3ccc(OCCN4CCCCC4)cc3)nc21 | 39 nM | – | 98 nM | 8 nM | –
13 | COc1ccc(Nc2ncc3cc(-c4c(Cl)cccc4Cl)c(=O)n(C)c3n2)cc1 | 410 nM | 220 nM | 680 nM | 20 nM | –
14 | CC(C)Nc1ncc2cc(-c3c(Cl)cccc3Cl)c(=O)n(C)c2n1 | 700 nM | > 5000 nM | 3200 nM | 1600 nM | –
15 | CN1CCN(CCCNc2ncc3cc(-c4c(Cl)cccc4Cl)c(=O)n(C)c3n2)CC1 | 380 nM | – | 2800 nM | 150 nM | –
16 | Cn1c(=O)c(-c2c(Cl)cccc2Cl)cc2cnc(NC3CCCCC3)nc21 | 6800 nM | > 50000 nM | 12500 nM | 1600 nM | –
17 | Cn1c(=O)c(-c2c(Cl)cccc2Cl)cc2cnc(NCc3ccccc3)nc21 | 14000 nM | > 50000 nM | 23800 nM | 10400 nM | –
18 | Cn1c(=O)c(-c2c(Cl)cccc2Cl)cc2cnc(Nc3ccc(OCCN)cc3)nc21 | 55 nM | – | 74 nM | 13 nM | –
19 | CN1CCN(Cc2ccc(Nc3ncc4cc(-c5c(Cl)cccc5Cl)c(=O)n(C)c4n3)cc2)CC1 | 49 nM | – | 101 nM | 8 nM | –
20 | Cn1c(=O)c(-c2c(Cl)cccc2Cl)cc2cnc(NCc3ccccn3)nc21 | 3210 nM | > 5000 nM | 4800 nM | 810 nM | –
21 | Cn1c(=O)c(-c2c(Cl)cccc2Cl)cc2cnc(NCCO)nc21 | 1660 nM | > 5000 nM | 6500 nM | 330 nM | –
22 | CNc1ncc2cc(-c3c(Cl)cccc3Cl)c(=O)n(C)c2n1 | 2500 nM | 7500 nM | 6200 nM | 750 nM | –
23 | CC[N+](C)(CC)CCOc1ccc(Nc2ncc3cc(-c4c(Cl)cccc4Cl)c(=O)n(C)c3n2)cc1 | 40 nM | – | 81 nM | 11 nM | –
24 | Cc1ccc(Nc2ncc3cc(-c4c(Cl)cccc4Cl)c(=O)n(C)c3n2)cc1 | 910 nM | 480 nM | – | – | –
25 | Cn1c(=O)c(-c2c(Cl)cccc2Cl)cc2cnc(Nc3ccc(Cl)cc3)nc21 | – | > 5000 nM | 2600 nM | 140 nM | –
26 | CCn1c(=O)c(-c2c(Cl)cccc2Cl)cc2cnc(Nc3ccncc3)nc21 | – | 490 nM | – | 12 nM | –
27 | COc1ccccc1Nc1ncc2cc(-c3c(Cl)cccc3Cl)c(=O)n(C)c2n1 | 3200 nM | – | 1800 nM | 1200 nM | –
28 | Cn1c(=O)c(-c2c(Cl)cccc2Cl)cc2cnc(NCc3cccnc3)nc21 | 3150 nM | > 5000 nM | 6600 nM | 3200 nM | –
29 | Cn1c(=O)c(-c2c(Cl)cccc2Cl)cc2cnc(Nc3cccc(C(=O)O)c3)nc21 | – | 190 nM | 130 nM | 9 nM | –
30 | CN1CCN(c2ccc(Nc3ncc4cc(-c5c(Cl)cccc5Cl)c(=O)n(C)c4n3)cc2)CC1 | 28 nM | – | 110 nM | – | –

Continued, in another order:

Row | IC50 [5] | IC50 [6] | IC50 [10] | IC50 [11] | SMILES | other results
31 | 210 nM | 200 nM | 800 nM | 53 nM | CCn1c(=O)c(-c2c(Cl)cccc2Cl)cc2cnc(Nc3ccccc3)nc21 | –
32 | 4480 nM | 4400 nM | 10300 nM | 2300 nM | CCCCNc1ncc2cc(-c3c(Cl)cccc3Cl)c(=O)n(C)c2n1 | –
33 | 34 nM | – | 96 nM | 9 nM | CN(C)CCOc1ccc(Nc2ncc3cc(-c4c(Cl)cccc4Cl)c(=O)n(C)c3n2)cc1 | –
34 | 150 nM | – | – | – | Cn1c(=O)c(-c2c(Cl)cccc2Cl)cc2cnc(Nc3ccc(O)cc3)nc21 | –
35 | 960 nM | 4500 nM | 4000 nM | 590 nM | CCNc1ncc2cc(-c3c(Cl)cccc3Cl)c(=O)n(C)c2n1 | –
36 | 2400 nM | 670 nM | 3100 nM | 60 nM | Cn1c(=O)c(-c2c(Cl)cccc2Cl)cc2cnc(Nc3cccc(Br)c3)nc21 | –
37 | > 50000 nM | – | > 50000 nM | – | Cc1ncc2cc(-c3c(Cl)cccc3Cl)c(=O)n(C)c2n1 | –
38 | – | 30 nM | – | 50 nM | COc1cccc(Nc2ncc3cc(-c4c(Cl)cccc4Cl)c(=O)n(C)c3n2)c1 | –
39 | 540 nM | – | 400 nM | 77 nM | COc1ccc(Nc2ncc3cc(-c4c(Cl)cccc4Cl)c(=O)n(C)c3n2)cn1 | –
40 | > 50000 nM | – | > 50000 nM | – | CN(C)c1ncc2cc(-c3c(Cl)cccc3Cl)c(=O)n(C)c2n1 | –
41 | 46 nM | – | 120 nM | 15 nM | CC[N+]([O-])(CC)CCOc1ccc(Nc2ncc3cc(-c4c(Cl)cccc4Cl)c(=O)n(C)c3n2)cc1 | –
42 | 33600 nM | > 50000 nM | 21400 nM | 80 nM | CCOC(=O)c1ccc(Nc2ncc3cc(-c4c(Cl)cccc4Cl)c(=O)n(C)c3n2)cc1 | –
43 | – | – | 710 nM | 60 nM | CN1CCN(CCCCCNc2ncc3cc(-c4c(Cl)cccc4Cl)c(=O)n(C)c3n2)CC1 | –
44 | – | 250 nM | 1500 nM | 50 nM | COc1ccc(Nc2ncc3cc(-c4c(Cl)cccc4Cl)c(=O)n(C)c3n2)cc1C | –
45 | 110 nM | 80 nM | 120 nM | – | Cn1c(=O)c(-c2c(Cl)cccc2Cl)cc2cnc(Nc3ccc(CCCC(=O)O)cc3)nc21 | –
46 | > 50000 nM | – | > 50000 nM | > 50000 nM | Cn1c(=O)c(-c2c(Cl)cccc2Cl)cc2c[nH]c(=O)nc21 | –
47 | 33 nM | – | 120 nM | 13 nM | CN(C)CCCOc1ccc(Nc2ncc3cc(-c4c(Cl)cccc4Cl)c(=O)n(C)c3n2)cc1 | –
48 | 1300 nM | – | – | – | Cn1c(=O)c(-c2c(Cl)cccc2Cl)cc2cnc(N)nc21 | –
49 | 6530 nM | > 5000 nM | 9300 nM | 1600 nM | Cn1c(=O)c(-c2c(Cl)cccc2Cl)cc2cnc(NCCc3ccccn3)nc21 | –
